Test results as given in ChEMBL document CHEMBL3804779, “Novel free fatty acid receptor 1 (GPR40) agonists based on 1,3,4-thiadiazole-2-carboxamide scaffold” (Bioorg Med Chem, 2016).
Values belong to the molecule of their own block, whether it stands above or below them.

Experiments:
[1] = target: Free fatty acid receptor 1 (Homo sapiens, UniProt O14842); assay: Agonist activity at human GPR40 expressed in CHO cells by calcium influx assay; format: functional, cell-based
How it was run: (§1)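 CHO cells stably expressing the receptor (GPR40, GPR41, GPR43 or GPR120) plated 24 h before assay and loaded with calcium dye for 1 h. Calcium flux read on FLIPR Tetra. Agonist response taken as maximum fluorescence change over baseline. Concentration-response curves fitted for EC50. GW9508 run as positive control.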

[2] = target: T1, Free fatty acid receptor 3 (Homo sapiens, UniProt O14843); assay: Agonist activity at human GPR41 (unknown origin) expressed in CHO cells by calcium influx assay; format: functional, cell-based; how it was run: as §1
T1 sequence (O14843 whole entry): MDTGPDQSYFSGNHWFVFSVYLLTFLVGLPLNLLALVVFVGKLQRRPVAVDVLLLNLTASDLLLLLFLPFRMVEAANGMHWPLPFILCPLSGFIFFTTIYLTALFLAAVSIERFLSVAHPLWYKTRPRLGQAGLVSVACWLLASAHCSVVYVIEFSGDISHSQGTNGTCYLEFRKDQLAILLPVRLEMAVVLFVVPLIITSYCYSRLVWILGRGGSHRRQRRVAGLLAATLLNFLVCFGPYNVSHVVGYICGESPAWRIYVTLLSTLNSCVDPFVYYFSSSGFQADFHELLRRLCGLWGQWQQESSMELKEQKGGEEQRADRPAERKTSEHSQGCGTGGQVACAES

[3] = target: T2, Free fatty acid receptor 2 (Homo sapiens, UniProt O15552); assay: Agonist activity at human GPR43 (unknown origin) expressed in CHO cells by calcium influx assay; format: functional, cell-based; how it was run: as §1
T2 sequence (O15552 whole entry): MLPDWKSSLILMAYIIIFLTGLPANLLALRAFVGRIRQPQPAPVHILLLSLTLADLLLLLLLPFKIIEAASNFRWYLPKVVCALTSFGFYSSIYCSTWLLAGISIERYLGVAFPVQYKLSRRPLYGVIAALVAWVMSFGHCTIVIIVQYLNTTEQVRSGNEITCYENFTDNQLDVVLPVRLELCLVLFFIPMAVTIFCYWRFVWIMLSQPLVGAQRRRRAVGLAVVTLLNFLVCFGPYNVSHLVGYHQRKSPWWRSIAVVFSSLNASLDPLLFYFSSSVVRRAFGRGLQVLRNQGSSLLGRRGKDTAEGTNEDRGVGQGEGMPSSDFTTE

[4] = target: T3, Free fatty acid receptor 4 (Homo sapiens, UniProt Q5NUL3); assay: Agonist activity at human GPR120 (unknown origin) expressed in CHO cells by calcium influx assay; format: functional, cell-based; how it was run: as §1
T3 sequence (Q5NUL3 whole entry): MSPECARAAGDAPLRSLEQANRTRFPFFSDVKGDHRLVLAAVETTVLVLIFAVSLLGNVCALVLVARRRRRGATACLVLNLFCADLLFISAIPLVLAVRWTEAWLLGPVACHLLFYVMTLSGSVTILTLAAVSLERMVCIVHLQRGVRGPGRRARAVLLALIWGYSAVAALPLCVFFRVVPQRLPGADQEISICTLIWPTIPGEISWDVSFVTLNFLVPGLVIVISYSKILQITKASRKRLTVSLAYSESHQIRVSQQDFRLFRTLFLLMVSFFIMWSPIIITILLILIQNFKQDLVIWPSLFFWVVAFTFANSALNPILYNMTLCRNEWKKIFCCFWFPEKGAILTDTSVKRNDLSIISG

[5] = Half life in mouse plasma at 1 uM by LC-MS/MS analysis; format: ADME
How it was run: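 Compound at 1 uM (1% DMSO final) incubated in mouse plasma at 37 °C with shaking. Five time points sampled over 120 min, each quenched with acetonitrile and centrifuged. Supernatant analysed by LC-MS/MS for percentage remaining and T1/2. Verapamil and propantheline used as references.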

[6] = Protein binding in mouse plasma at 1 uM after 5 hrs by HPLC-MS/MS analysis; format: ADME, cell-free; conditions: read-out: PPB (converted)
How it was run: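 Equilibrium dialysis (MWCO 12-14 kDa) of mouse plasma spiked at 1 uM (1% solvent final) against PBS pH 7.4, 37 °C, orbital shaking, 5 h, in quadruplicate. Chamber samples matrix-matched, precipitated with acetonitrile and analysed by HPLC-MS/MS. % bound = (1 − buffer/plasma peak area) × 100. Recovery checked against an undialyzed standard. Verapamil used as reference.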

[7] = Metabolic stability in BALB/c mouse liver microsomes at 2 uM after 40 mins by HPLC analysis; format: ADME
How it was run: (§2)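 BALB/c male mouse liver microsomes (pooled, perfused livers) at 0.42 mg protein/ml in 100 mM phosphate buffer pH 7.4 with MgCl2 and an NADPH-regenerating system. Compound at 2 uM (1.6% solvent final) incubated at 37 °C in duplicate. Five time points over 40 min, quenched with acetonitrile and read by HPLC-MS/MS. Controls lacked NADPH. kel from ln(AUC) vs time regression; T1/2 = 0.693/kel; CLint scaled per mg microsomal protein.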

[8] = Distribution coefficient, log D of the compound at pH 7.4 by LC-MS/MS analysis; format: physicochemical; conditions: octanol/water
How it was run: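 Shake-flask partitioning between n-octanol and PBS, run in duplicate. Compound added from 10 mM DMSO stock to pre-equilibrated phases, shaken 1 h and separated by centrifugation. Each phase diluted and quantified by LC-MS/MS. D calculated from peak areas corrected for dilution (100·So/Sp). Reference compound included.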

[9] = Intrinsic clearance in BALB/c mouse liver microsomes at 2 uM after 40 mins by HPLC analysis; format: ADME; conditions: read-out: CLH; how it was run: as §2
[10] = target: T4, hERG (KCNH2) (Homo sapiens, UniProt Q12809); assay: Inhibition of human ERG expressed in cell membranes at 20 uM after 4 hrs by fluorescence polarization assay; conditions: cell membranes that express human ERG
How it was run: (§3)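 Predictor hERG fluorescence polarization kit used per manufacturer's protocol. hERG-containing cell membranes incubated with fluorescent tracer and test compound at 1, 5 or 20 uM for 4 h.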

[11] = target: T4, hERG (KCNH2); assay: Inhibition of human ERG expressed in cell membranes at 5 uM after 4 hrs by fluorescence polarization assay; conditions: cell membranes that express human ERG; how it was run: as §3
[12] = target: T4, hERG (KCNH2); assay: Inhibition of human ERG expressed in cell membranes at 1 uM after 4 hrs by fluorescence polarization assay; conditions: cell membranes that express human ERG; how it was run: as §3
[13] = target: T5, CYP1A2 (Homo sapiens, UniProt P05177); assay: Inhibition of CYP1A2 (unknown origin) at 20 uM by P450-glo assay; format: ADME
T5 sequence (P05177 whole entry): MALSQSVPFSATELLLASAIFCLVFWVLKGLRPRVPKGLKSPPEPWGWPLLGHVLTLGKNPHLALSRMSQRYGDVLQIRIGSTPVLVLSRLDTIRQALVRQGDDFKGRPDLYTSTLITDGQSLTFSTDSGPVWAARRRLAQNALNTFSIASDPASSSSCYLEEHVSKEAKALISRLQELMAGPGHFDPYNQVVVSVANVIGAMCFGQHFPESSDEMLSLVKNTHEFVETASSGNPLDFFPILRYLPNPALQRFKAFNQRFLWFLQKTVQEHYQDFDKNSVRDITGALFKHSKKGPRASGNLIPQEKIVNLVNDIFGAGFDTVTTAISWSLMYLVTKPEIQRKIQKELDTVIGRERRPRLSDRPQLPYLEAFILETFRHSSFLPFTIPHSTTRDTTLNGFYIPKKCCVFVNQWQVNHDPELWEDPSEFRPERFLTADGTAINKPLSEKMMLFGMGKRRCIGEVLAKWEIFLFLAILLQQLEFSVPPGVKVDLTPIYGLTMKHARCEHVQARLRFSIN
How it was run: (§4)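 P450-Glo luminescent assay run per manufacturer's protocol. Each CYP isoform incubated with its luminogenic substrate and test compound at 20 uM (0.25% DMSO final), in quadruplicate. Control membranes without CYP served as baseline.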

[14] = target: CYP2C9 (Homo sapiens, UniProt P11712); assay: Inhibition of CYP2C9 (unknown origin) at 20 uM by P450-glo assay; format: ADME; how it was run: as §4
[15] = target: CYP2C19 (Homo sapiens, UniProt P33261); assay: Inhibition of CYP2C19 (unknown origin) at 20 uM by P450-glo assay; format: ADME; how it was run: as §4
[16] = target: CYP2D6 (Homo sapiens, UniProt P10635); assay: Inhibition of CYP2D6 (unknown origin) at 20 uM by P450-glo assay; format: ADME; how it was run: as §4
[17] = target: CYP3A4 (Homo sapiens, UniProt P08684); assay: Inhibition of CYP3A4 (unknown origin) at 20 uM by P450-glo assay; format: ADME
Chain of CYP3A4 (P08684 whole entry): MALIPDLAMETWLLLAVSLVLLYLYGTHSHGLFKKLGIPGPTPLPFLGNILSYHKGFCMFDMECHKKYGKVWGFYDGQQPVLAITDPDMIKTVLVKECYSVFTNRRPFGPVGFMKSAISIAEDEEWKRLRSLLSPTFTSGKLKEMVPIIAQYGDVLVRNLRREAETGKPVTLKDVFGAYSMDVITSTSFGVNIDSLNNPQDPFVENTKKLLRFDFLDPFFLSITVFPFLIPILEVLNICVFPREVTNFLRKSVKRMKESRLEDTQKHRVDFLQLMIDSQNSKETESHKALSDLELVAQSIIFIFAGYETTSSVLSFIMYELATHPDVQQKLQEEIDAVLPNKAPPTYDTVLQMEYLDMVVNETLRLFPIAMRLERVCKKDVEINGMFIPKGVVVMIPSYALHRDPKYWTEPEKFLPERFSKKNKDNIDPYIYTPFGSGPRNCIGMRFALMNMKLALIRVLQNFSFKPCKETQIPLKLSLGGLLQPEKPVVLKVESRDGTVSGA

Chain of Free fatty acid receptor 1 (O14842 whole entry): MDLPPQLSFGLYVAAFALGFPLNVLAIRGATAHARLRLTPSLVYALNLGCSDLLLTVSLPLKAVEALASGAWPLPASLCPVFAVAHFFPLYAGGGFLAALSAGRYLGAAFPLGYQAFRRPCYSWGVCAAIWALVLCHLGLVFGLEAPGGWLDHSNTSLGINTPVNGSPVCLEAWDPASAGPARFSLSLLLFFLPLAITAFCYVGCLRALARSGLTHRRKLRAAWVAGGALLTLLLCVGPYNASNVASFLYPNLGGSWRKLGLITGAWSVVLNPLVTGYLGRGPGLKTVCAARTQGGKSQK
T4 sequence (Q12809 whole entry): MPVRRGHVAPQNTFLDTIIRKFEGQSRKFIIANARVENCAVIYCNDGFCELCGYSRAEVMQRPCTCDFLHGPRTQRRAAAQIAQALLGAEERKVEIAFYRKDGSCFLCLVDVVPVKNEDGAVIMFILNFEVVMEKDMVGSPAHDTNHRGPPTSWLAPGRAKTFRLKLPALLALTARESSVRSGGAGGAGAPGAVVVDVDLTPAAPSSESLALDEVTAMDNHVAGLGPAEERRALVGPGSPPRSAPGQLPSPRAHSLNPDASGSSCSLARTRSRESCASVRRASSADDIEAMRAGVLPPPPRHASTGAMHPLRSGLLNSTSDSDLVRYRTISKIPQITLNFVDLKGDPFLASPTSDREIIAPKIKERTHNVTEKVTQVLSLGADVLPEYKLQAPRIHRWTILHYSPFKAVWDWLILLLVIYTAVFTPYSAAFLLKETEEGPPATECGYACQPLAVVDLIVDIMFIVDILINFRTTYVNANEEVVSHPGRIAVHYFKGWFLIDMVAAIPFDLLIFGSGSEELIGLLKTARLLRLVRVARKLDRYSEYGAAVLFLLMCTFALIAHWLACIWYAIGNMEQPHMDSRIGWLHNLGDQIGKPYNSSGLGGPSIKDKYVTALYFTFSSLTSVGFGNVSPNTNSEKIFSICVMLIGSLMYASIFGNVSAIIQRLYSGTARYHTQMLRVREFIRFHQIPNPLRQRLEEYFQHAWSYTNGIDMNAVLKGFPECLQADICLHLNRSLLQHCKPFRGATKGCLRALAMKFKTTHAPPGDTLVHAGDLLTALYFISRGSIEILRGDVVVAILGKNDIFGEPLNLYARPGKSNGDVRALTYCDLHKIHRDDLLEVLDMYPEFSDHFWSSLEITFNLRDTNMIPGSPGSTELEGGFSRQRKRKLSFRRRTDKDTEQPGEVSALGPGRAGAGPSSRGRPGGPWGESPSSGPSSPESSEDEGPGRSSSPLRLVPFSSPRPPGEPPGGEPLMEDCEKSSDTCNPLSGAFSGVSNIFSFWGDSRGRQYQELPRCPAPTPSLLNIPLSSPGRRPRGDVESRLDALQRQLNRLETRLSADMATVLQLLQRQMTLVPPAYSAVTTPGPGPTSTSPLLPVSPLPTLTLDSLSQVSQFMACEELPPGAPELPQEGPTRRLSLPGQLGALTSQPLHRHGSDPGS
Chain of CYP2C19 (P33261 whole entry): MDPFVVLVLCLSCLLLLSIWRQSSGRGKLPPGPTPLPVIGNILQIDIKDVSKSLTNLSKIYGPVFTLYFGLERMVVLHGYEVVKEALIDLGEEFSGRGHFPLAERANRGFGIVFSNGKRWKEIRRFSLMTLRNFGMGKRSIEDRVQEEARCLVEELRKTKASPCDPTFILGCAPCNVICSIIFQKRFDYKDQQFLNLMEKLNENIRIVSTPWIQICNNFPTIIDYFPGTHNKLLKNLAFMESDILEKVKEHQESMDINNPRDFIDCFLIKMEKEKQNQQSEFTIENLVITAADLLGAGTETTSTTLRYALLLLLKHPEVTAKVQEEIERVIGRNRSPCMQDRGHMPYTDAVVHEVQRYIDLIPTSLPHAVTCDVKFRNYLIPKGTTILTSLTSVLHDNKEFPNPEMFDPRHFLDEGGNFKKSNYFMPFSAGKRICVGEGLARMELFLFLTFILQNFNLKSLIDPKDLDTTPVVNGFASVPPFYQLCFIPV
Chain of CYP2C9 (P11712 whole entry): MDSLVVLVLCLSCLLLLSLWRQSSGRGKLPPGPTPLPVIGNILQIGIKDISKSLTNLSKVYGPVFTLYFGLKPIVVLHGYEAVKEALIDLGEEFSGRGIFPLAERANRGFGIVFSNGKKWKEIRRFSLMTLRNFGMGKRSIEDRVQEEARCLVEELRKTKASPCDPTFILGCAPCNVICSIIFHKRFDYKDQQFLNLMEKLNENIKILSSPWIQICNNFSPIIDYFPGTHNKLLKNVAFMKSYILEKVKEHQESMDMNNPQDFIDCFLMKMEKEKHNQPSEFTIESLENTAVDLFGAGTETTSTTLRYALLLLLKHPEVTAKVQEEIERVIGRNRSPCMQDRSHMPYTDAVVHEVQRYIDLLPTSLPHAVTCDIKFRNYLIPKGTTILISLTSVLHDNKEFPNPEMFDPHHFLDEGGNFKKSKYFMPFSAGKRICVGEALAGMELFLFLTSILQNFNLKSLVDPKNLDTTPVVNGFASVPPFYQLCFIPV
Chain of CYP2D6 (P10635 whole entry): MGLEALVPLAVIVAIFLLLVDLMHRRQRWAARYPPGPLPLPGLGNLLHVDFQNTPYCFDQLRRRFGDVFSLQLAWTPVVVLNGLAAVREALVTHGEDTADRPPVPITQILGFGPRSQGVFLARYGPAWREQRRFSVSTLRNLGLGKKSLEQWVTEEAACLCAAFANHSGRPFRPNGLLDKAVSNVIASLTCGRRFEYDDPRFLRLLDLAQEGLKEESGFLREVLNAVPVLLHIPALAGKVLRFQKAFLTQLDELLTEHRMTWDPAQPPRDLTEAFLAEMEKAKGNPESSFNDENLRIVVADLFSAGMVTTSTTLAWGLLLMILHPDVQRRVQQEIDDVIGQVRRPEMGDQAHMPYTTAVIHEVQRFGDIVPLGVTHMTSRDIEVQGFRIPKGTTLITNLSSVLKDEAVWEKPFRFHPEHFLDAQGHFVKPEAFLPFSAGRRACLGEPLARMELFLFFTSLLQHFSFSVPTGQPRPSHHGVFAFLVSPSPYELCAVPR

SMILES: O=C(O)CCc1nnc(C(=O)Nc2ccc(OCc3ccccc3)cc2)s1
- EC50 [1]: 17.9 µM

SMILES: O=C(O)CCc1ccc(OCc2nnc(C(=O)Nc3ccc(F)cc3)s2)cc1
- EC50 [1]: 6.64 µM

SMILES: COc1ccc(NC(=O)c2nnc(COc3ccc(CCC(=O)O)cc3)s2)cc1
- EC50 [1]: > 10 µM

SMILES: O=C(O)CCc1ccc(OCc2nnc(C(=O)Nc3cccc(Cl)c3)s2)cc1
- EC50 [1]: 10.6 µM
- half-life at 1 µM [5]: 1.93 h
- fraction unbound at 5 h, 1 µM [6]: 0.072
- half-life at 2 µM [7]: 0.22 h
- logD [8]: 1.46
- microsomal CLint at 2 µM [9]: 126 µL/min/mg
- inhibition at 4 h, 20 µM [10]: 36%
- inhibition at 4 h, 5 µM [11]: -3%
- inhibition at 4 h, 1 µM [12]: 1%
- inhibition at 20 µM [13]: 41.9%
- inhibition at 20 µM [14]: 85%
- inhibition at 20 µM [15]: 77.7%
- inhibition at 20 µM [16]: 22.7%
- inhibition at 20 µM [17]: 55.2%

Now those with a lower EC50 [1], led by results:

- EC50 [1]: 4.3 µM
SMILES: Cc1ccc(NC(=O)c2nnc(COc3ccc(CCC(=O)O)cc3)s2)cc1

- EC50 [1]: 1.64 µM
SMILES: O=C(O)CCc1nnc(C(=O)Nc2cccc(-c3ccco3)c2)s1

- EC50 [1]: 0.76 µM
- EC50 [2]: > 10 µM
- EC50 [3]: > 10 µM
- EC50 [4]: > 10 µM
- half-life at 1 µM [5]: > 4 h
- fraction unbound at 5 h, 1 µM [6]: 0.076
- half-life at 2 µM [7]: 1.29 h
- logD [8]: 1.28
- microsomal CLint at 2 µM [9]: 21.6 µL/min/mg
- inhibition at 20 µM [13]: 94.3%
- inhibition at 20 µM [14]: 9.8%
- inhibition at 20 µM [15]: 37.2%
- inhibition at 20 µM [16]: 1.8%
- inhibition at 20 µM [17]: 12.3%
SMILES: Cc1cccc(-c2cccc(NC(=O)c3nnc(CCC(=O)O)s3)c2)c1
- inhibition at 4 h, 20 µM [10]: 22%
- inhibition at 4 h, 5 µM [11]: 2%
- inhibition at 4 h, 1 µM [12]: 8%

- EC50 [1]: 1.69 µM
SMILES: O=C(O)CCc1nnc(C(=O)Nc2cccc(-c3cccc(Cl)c3)c2)s1
